Assay results as given in PMC8475556 (Oncoimmunology, 2021).
Read-outs that look alike come from different tables or passages of the source. *1 amine or outer side, *2 acyl side, *3 side chain or, on linkers, in order; H or OH if unused. Where a SMILES comes first, the peptide text is derived from it. Bridges are numbered along the chain shown (N, C = ends). Roman numbers before positions name the chains, in order. [ ]: non-standard residue; d: D form. Hexamethylenediamine = C(CCCN[*:2])CCN[*:1]; Dip = N[C@H](C(=O)O)C(c1ccccc1)c1ccccc1; Chg = N[C@H](C(=O)O)C1CCCCC1; NMeA = CN[C@@H](C)C(=O)O

Key:
[1] = system: pERK; experiment: pERK phosphoflow in live primary CLL cells after 24 h treatment; type: cell-based, human; conditions: for IC50: Homo sapiens, CLL cell, read-out: IC50 for decrease in pERK (dMFI)
[2] = system: primary CLL cells; experiment: Cell death; type: cell-based, human; conditions: for IC50: Homo sapiens, CLL cell, read-out: IC50 for cell death; for primary CLL cells died: cleaved caspase-3
[3] = system: pNF-κB p65; experiment: pNF-κB p65 phosphoflow in live primary CLL cells after 24 h treatment; type: cell-based, human; conditions: for IC50: Homo sapiens, CLL cell, read-out: IC50 for decrease in pNF-κB p65 (dMFI)
[4] = system: Mcl-1; experiment: Mcl-1 by flow cytometry in live primary CLL cells after 24 h treatment; type: cell-based, human; conditions: for IC50: Homo sapiens, CLL cell, read-out: IC50 for lowering Mcl-1 (Mcl-1 dMFI)
Summary of the method: (§1)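 Primary CLL cells were thawed and resuspended at 8 × 10^6 cells/mL in high-glucose complete medium (2.5 g/L total glucose). They were plated at 2 × 10^6 per well on confluent OP9 stroma, rested overnight, then treated 24 h with test compound at 0.1% DMSO final. Staining: Fc block, viability dye, CD19/CD5, Foxp3-buffer fix/perm, then intracellular Bcl-2 BV421 or Mcl-1 AF647. Live CD5+CD19+ gate; dMFI = MFI minus FMO; n = 6 donors, 2 experiments pooled.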

[5] = system: pS6; experiment: pS6 phosphoflow in live primary CLL cells after 24 h treatment; type: cell-based, human; conditions: for IC50: Homo sapiens, CLL cell, read-out: IC50 for decrease in pS6 (dMFI)
[6] = system: Bcl-2; experiment: Bcl-2 by flow cytometry in live primary CLL cells after 24 h treatment; type: cell-based, human; conditions: for IC50: Homo sapiens, CLL cell, read-out: IC50 for lowering Bcl-2 (Bcl-2 dMFI)
Summary of the method: as §1

[7] = system: TRAF1; experiment: TRAF1 by flow cytometry in live primary CLL cells on OP9 after 24 h treatment; type: cell-based, human; conditions: for effect on TRAF1 expression: primary CLL cells, 24 h
[8] = system: TRAF1 in the CD40 signaling complex; type: cell-based, human; conditions: BV6 5 μM
Summary of the method: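 shCTL or shPKN1 RAJI cells (6 × 10^6) received cycloheximide 3 μg/ml for the indicated times, ± BV6 5 μM, and were lysed in 1% NP-40 with protease/phosphatase inhibitors. For IP1, Protein G magnetic beads were loaded with 0.5 μg anti-CD40 (10 min, RT), then incubated with lysate overnight at 4°C. Unbound material was re-precipitated with 0.5 μg anti-TRAF1 (IP2). Both IPs and lysates were western blotted for TRAF1.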

[9] = system: TRAF1; type: cell-based, human; conditions: 24 h; for IC50: Homo sapiens, Raji, read-out: IC50 for reducing TRAF1; for effect on TRAF1 levels: RAJI cells, 0.1 nM-10 μM
Summary of the method: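 shCTL RAJI cells were seeded at 2 × 10^5 per well in RPMI 1640 with 10% FCS, 2-ME, glutamine, pen/strep and non-essential amino acids. Test compound was added at 0.1 nM–10 μM (0.1% DMSO final) for 24 h. Staining: Fc block, viability dye, Foxp3-buffer fixation/permeabilisation, rat anti-TRAF1 (clone 1F3) with goat anti-rat PE secondary. TRAF1 dMFI = MFI minus FMO background.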

[10] = target: PRK1(h) (Homo sapiens, UniProt Q16512); experiment: Dose titration of selected inhibitors against PKN1 kinase activity in vitro; type: biochemical
Sequence of PRK1(h) (Q16512 whole entry): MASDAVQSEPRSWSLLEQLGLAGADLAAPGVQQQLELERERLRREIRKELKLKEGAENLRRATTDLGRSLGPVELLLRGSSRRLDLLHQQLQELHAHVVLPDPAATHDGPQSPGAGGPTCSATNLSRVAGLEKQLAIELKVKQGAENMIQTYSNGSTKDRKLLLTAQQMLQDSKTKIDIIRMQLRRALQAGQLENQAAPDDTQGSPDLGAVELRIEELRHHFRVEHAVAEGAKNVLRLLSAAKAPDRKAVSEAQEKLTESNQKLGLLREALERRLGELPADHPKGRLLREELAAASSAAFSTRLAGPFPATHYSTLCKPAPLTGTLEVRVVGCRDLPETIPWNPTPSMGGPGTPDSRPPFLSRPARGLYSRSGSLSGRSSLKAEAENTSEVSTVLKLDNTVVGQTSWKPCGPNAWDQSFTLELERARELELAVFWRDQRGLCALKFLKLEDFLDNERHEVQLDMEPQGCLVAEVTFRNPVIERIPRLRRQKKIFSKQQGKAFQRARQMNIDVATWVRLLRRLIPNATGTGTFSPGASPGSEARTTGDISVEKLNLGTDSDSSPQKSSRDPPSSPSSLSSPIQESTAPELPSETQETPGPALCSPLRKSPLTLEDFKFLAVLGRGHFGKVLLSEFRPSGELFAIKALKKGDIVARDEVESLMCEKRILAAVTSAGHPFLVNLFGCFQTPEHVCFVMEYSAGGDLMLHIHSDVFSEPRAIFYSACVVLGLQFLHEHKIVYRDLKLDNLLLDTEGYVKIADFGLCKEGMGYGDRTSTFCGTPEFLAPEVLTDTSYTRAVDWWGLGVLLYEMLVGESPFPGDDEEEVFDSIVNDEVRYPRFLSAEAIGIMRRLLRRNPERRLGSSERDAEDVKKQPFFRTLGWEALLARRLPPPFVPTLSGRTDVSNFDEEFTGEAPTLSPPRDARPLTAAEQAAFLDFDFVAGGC

[11] = system: pERK; experiment: pERK by flow cytometry in RAJI cells after 24 h inhibitor treatment; type: cell-based, human

For `Clc1ccc(C2(c3ccc(-c4cn[nH]c4)cc3)CCNCC2)cc1` [AT7867], the “effect on pERK” value ([1]; primary CLL cells) was “slightly reduced”, the “effect on cell death” value ([2]; primary CLL cells, 24 h) was “no effect” and the “effect on levels of pNF-κB” value ([3]; primary CLL cells) was “did not affect”. The “effect on Mcl-1 expression” value ([4]; primary CLL cells) was “did not affect”, the “effect on pS6” value ([5]; primary CLL cells) was “slightly reduced” and the “effect on Bcl-2 expression” value ([6]; primary CLL cells) was “did not affect”. The “effect on TRAF1 expression” value [7] was “no effect”.

For `CN[C@@H](C)C(=O)N[C@H](C(=O)N1CCC[C@H]1C(=O)N[C@H](C(=O)NCCCCCCNC(=O)[C@@H](NC(=O)[C@@H]1CCCN1C(=O)[C@@H](NC(=O)[C@H](C)NC)C1CCCCC1)C(c1ccccc1)c1ccccc1)C(c1ccccc1)c1ccccc1)C1CCCCC1` [BV6] (I: H-[NMeA][Chg]P[Dip] / II: H-[NMeA][Chg]P[Dip]; linker I:C-II:C via Hexamethylenediamine), the “cytosolic pool of TRAF1 (IP2)” value ([8]; RAJI cells, cycloheximide) was “not sensitive”, the “CD40 associated TRAF1 protein” value ([8]; shCTL RAJI cells (presence of PKN1), cycloheximide 6 h) was “rescued” and the “CD40 associated TRAF1 protein” value ([8]; shPKN1 RAJI cells (absence of PKN1), cycloheximide) was “partially rescued”.

`CC(C)c1cc(CNc2nc(Nc3cc(C4CC4)[nH]n3)cc(N3CCN(C)CC3)n2)on1` [XL-228] was tested, and the IC50 [1] was 2230 nM, the cells survived treatment ([2]; primary CLL cells, suboptimal concentration 4 μM) was 20–50% and the IC50 [3] was 2470 nM. For the same compound, the IC50 [4] was 2540 nM, the IC50 [5] was 1440 nM and the IC50 [9] was 2300 nM. For the same compound, the IC50 [6] was 3520 nM.

With `Cn1ncc(Cl)c1-c1cc(C(=O)N[C@H](CN)Cc2ccc(F)c(F)c2)oc1Cl` [uprosertib, Uprosertib] the IC50 [9] was 4900 nM.

With `CC1(COc2ccc3c(c2)ncn3-c2ccc3cccc(N4CCC(N)CC4)c3n2)COC1` [crenolanib, Crenolanib] the “effect on TRAF1 levels” value [9] was “increased rather than decreased”.

`CC1(C)CCC(CN2CCN(c3ccc(C(=O)NS(=O)(=O)c4ccc(NCC5CCOCC5)c([N+](=O)[O-])c4)c(Oc4cnc5[nH]ccc5c4)c3)CC2)=C(c2ccc(Cl)cc2)C1` [venetoclax] was tested, and the IC50 ([2]; 24 h) was 9.91 nM, the “primary CLL cells died” value ([2]; suboptimal 1 nM alone, 24 h) was under 15% and the “decrease of IC50 for cell death compared to treatment alone” value ([2]; venetoclax with 10 nM OTSSP167 versus venetoclax alone) was 5.8 fold. The “patients whose CLL cells were enriched for TRAF1hi cells after treatment” value ([7]; dose that resulted in approximately 50% death) was 4 of 6 and the “effect on TRAF1 expression” value [7] was “lack of effect”.

For `CCCCNc1ncc2c(-c3ccc(CN4CCN(C)CC4)cc3)cn([C@H]3CC[C@H](O)CC3)c2n1` [UNC-2025], the “effect on TRAF1 levels” value [9] was “increased rather than decreased”.

`CC(=O)c1cnc2ccc(-c3cc(Cl)c(O)c(Cl)c3)nc2c1N[C@H]1CC[C@H](CN(C)C)CC1` [OTSSP167] was tested, and the IC50 [1] was 1040 nM, the IC50 ([2]; 24 h) was 45.9 nM and the “reduction of IC50 for cell death compared to treatment alone” value ([2]; OTSSP167 with 1 nM venetoclax versus OTSSP167 alone) was 1.9 fold. The cells survived treatment ([2]; primary CLL cells, suboptimal concentration 50 nM) was 20–50%, the “primary CLL cells died” value ([2]; suboptimal 10 nM alone, 24 h) was under 15% and the IC50 [3] was 320 nM. It also gave an IC50 [10] of 11 nM, an IC50 [4] of 25.7 nM and an IC50 [5] of 310 nM. The pERK levels [11] was “decreased only at the highest levels”, the IC50 [9] was 18 nM and the IC50 [6] was 49.8 nM.

Compound `CC(C)NC[C@@H](C(=O)N1CCN(c2ncnc3c2[C@H](C)C[C@H]3O)CC1)c1ccc(Cl)cc1` [ipatasertib, Ipatasertib] has an IC50 [9] of over 10000 nM.

`C[C@@H]1CCN(C(=O)CC#N)C[C@@H]1N(C)c1ncnc2[nH]ccc12` [tofacitinib] was tested, and the “effect on TRAF1 levels” value [9] was “minimal effects”.
